Measured values reported in ChEMBL document CHEMBL1949587 (Bioorg Med Chem, 2012).
Values after ≈ are worked out from the molar mass of the structure shown. Active and inactive are the calls of the source. The rule behind the calls is not given here.

How the values were obtained:
[1] = tested on: HCT-116; assay: Antiproliferative activity against human HCT116 cells; type: cell-based
[2] = tested on: HUVEC; assay: Selectivity ratio of IC50 for human HCT116 cells to IC50 for HUVEC cells
[3] = tested on: HUVEC; assay: Antiangiogenic activity in HUVEC assessed as inhibition of VEGF-induced cell proliferation after 4 days; type: functional, cell-based; conditions: Homo sapiens, 96 h
Outline: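 HUVECs maintained in RPMI1640 with 10% FCS, 50 μg/mL heparin and ECGS, then seeded at 3000 cells/well in RPMI1640 with 5% FCS and 20 ng/mL VEGF, with compound at serially diluted concentrations. Incubated at 37 °C, 5% CO₂. Read-out is Cell Counting Kit-8, absorbance at 450 nm. Inhibition = (1−T/C)×100 against untreated control.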

[4] = Solubility of the compound in fasted state simulated intestinal fluid at 10 mM after 2 hrs by HPLC-UV analysis; type: physicochemical
Outline: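 Triplicate samples made from 10 mM DMSO stocks. DMSO evaporated (1 h), residue dissolved in FaSSIF and shaken 2 h. Solutions filtered, filtrate analysed by UV or HPLC-UV against a four-point calibration curve from the stocks. Result in µg/mL.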

[5] = Clearance in mouse liver microsome at 5 uM after 60 mins by LC-MS/MS analysis; type: ADME; conditions: liver microsomes, read-out: CLH
Outline: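 Test compound at 5 µM incubated with mouse liver microsomes, 1.0 mg protein/mL, in 50 mM potassium phosphate pH 7.4 at 37 °C. Started by adding NADPH generating system (glucose 6-phosphate 3.2 mM, β-NADP 2.6 mM, MgCl2 6.5 mM). Substrate depletion measured against internal standard. Intrinsic clearance is the first-order decay constant normalized to protein.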

[6] = target: Vascular endothelial growth factor receptor 2 (Homo sapiens, UniProt P35968); assay: Inhibition of VEGFR2
[7] = tested on: Calu-6; assay: Antitumor activity against human Calu6 cells xenografted in BALB/c mouse assessed as tumor growth inhibition at 600 mg/kg, po for 11 days relative to control; type: functional; conditions: Calu-6, 264 h, read-out: TGI
Outline: (§1)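 Calu-6 cells in Hanks' balanced salt solution implanted s.c. in the flank of female Balb/c nude mice, 5.0×10⁶ per mouse. Oral dosing once daily for 11 days, starting at tumor volume 150 mm³. Volume = 1/2 × long × short². Tumor growth inhibition taken from change in volume of the treated group against change in controls.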

[8] = tested on: Calu-6; assay: Antiangiogenic activity in human Calu6 cells xenografted in BALB/c mouse assessed as microvessel density reduction at 300 mg/kg, po after 11 days by immunohistochemical staining method; type: functional; design: scale not given: the % may be the effect or the level left
Outline: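 Female Balb/c nude mice given Calu-6 cells s.c. in the flank, 5.0×10⁶ cells per mouse. Dosing was oral, once daily for 11 days, starting once tumors reached 150 mm³. Tumors taken 24 h after the last dose and frozen-sectioned from the mid-portion. Vessels stained with anti-mouse CD31 and counted by image analysis. Density decrease expressed against control.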

[9] = tested on: Calu-6; assay: Antitumor activity against human Calu6 cells xenografted in BALB/c mouse assessed as tumor growth inhibition at 300 mg/kg, po for 11 days relative to control; type: functional; conditions: Calu-6, 264 h, read-out: TGI; outline: as §1
[10] = Lipophilicity, log D of the compound at pH 7; type: physicochemical; conditions: buffer
[11] = Toxicity in human Calu6 cells xenografted po dosed BALB/c mouse assessed as body weight change administered qd for 11 days; conditions: in vivo
[12] = tested on: Calu-6; assay: Antitumor activity against human Calu6 cells xenografted in BALB/c mouse assessed as tumor growth inhibition at 80 mg/kg, po qd for 11 days; type: functional, organism-based; design: dose 80 mg/kg
Outline: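 Female Balb/c nude mice carried s.c. flank Calu-6 xenografts, 5.0×10⁶ cells in Hanks' solution. At 200 mm³, mice were randomized into 4 groups (n = 5): vehicle, 150 mg/kg, sunitinib 80 mg/kg, or both. Each group dosed orally once daily for 11 days. Volume = 1/2 × long × short². Inhibition from volume change against control.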

[13] = dose 600 mg/kg, in the assay text read “600 mg/kg” for “300 mg/kg”

Chain of Vascular endothelial growth factor receptor 2 (P35968 whole entry): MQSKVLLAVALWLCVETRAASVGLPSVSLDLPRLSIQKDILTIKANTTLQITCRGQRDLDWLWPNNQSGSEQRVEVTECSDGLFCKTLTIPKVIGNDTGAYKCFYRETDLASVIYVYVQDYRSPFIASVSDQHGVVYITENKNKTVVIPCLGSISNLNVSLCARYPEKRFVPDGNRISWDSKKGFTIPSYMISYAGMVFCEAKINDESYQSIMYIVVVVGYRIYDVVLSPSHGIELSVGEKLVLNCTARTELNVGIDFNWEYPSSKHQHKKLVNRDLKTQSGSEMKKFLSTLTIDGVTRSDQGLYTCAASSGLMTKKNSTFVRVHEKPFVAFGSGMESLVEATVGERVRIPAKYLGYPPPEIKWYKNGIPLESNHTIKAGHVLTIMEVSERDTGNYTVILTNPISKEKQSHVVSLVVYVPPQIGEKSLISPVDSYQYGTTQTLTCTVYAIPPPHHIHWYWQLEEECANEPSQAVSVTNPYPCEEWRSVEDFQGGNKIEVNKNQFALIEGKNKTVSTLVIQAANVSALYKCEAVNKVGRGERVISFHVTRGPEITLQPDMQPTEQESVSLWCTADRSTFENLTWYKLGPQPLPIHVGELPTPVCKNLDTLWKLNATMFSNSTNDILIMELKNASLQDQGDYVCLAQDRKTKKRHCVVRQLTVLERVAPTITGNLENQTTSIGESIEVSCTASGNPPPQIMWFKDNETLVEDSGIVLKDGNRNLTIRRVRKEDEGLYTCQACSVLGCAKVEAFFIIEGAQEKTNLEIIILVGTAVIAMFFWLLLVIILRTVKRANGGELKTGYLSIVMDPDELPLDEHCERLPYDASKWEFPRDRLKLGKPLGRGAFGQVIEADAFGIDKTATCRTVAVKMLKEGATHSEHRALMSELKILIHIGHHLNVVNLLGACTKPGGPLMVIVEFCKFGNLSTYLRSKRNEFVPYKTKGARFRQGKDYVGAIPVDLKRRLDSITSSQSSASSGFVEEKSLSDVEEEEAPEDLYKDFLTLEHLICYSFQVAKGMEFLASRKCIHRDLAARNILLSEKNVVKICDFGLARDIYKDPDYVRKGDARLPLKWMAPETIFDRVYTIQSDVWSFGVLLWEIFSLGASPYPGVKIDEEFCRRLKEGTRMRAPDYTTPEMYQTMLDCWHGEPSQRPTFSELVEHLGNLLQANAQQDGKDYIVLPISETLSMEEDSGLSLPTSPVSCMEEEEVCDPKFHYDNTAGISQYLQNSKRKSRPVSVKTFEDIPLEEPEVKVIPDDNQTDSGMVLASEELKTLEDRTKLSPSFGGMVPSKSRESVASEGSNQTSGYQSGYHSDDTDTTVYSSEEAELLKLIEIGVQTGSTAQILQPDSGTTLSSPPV

IC50 [1] | microsomal CLint at 5 µM [5] | Structure (SMILES) | Ratio IC50 [2] | IC50 [3] | other results
16 µM | 331 µL/min/mg | CNC(=O)c1ccc(OC)c(/C=C/c2ccc(Cl)cc2)c1 | 84 | 0.19 µM | solubility at 2 h, 10000 µM [4]: 24 µg/mL (≈ 79.5 µM)
15 µM |  | COc1ccc(C(N)=O)cc1/C=C/c1cccc(Cl)c1 | 0.6 | 24 µM | 
15 µM | 187 µL/min/mg | CCNC(=O)c1ccc(OC)c(/C=C/c2ccc(Cl)cc2)c1 | 94 | 0.16 µM | solubility at 2 h, 10000 µM [4]: 9 µg/mL (≈ 28.5 µM)
> 50 µM | 414 µL/min/mg | COc1ccc(C(N)=O)cc1COc1ccc(Cl)c(C)c1 | >78 | 0.64 µM | IC50 [6]: > 50 µM; inhibition in vivo at 600 mg/kg [7]: 14%; Activity [8, 13]: 0%
11 µM |  | COc1ccc(C(N)=O)cc1/C=C/c1ccc(Cl)c(Cl)c1 | 20 | 0.56 µM | 
26 µM |  | COc1ccc(C(N)=O)cc1/C=C/c1ccccc1F | 13 | 2 µM | 
> 50 µM |  | COc1ccc(C#N)cc1COc1ccc(Cl)c(C)c1 | >33 | 1.5 µM | 
38 µM | 247 µL/min/mg | NC(=O)c1ccc(OCCOCCO)c(/C=C/c2ccc(Cl)cc2)c1 |  | 11 µM | solubility at 2 h, 10000 µM [4]: 74 µg/mL (≈ 205 µM)
19 µM |  | COc1ccc(/C=C/c2cc(C(N)=O)ccc2OC)cc1 | 2.2 | 8.8 µM | 
35 µM |  | COc1ccc(C(=O)N(C)C)cc1/C=C/c1ccc(Cl)cc1 | 14 | 2.5 µM | 
35 µM |  | COc1ccc(C(N)=O)cc1/C=C/c1ccc(C(F)(F)F)cc1 | 40 | 0.88 µM | 
24 µM |  | COc1ccc(C(C)=O)cc1COc1cccc(C)c1 | 8.6 | 2.8 µM | 
17 µM | 73 µL/min/mg | COc1ccc(C(=O)NCCO)cc1/C=C/c1ccc(Cl)cc1 | 19 | 0.91 µM | solubility at 2 h, 10000 µM [4]: 16 µg/mL (≈ 48.2 µM)
19 µM |  | COc1ccc(C(N)=O)cc1/C=C/c1cccc(C#N)c1 | 0.4 | 49 µM | 
> 50 µM |  | COc1ccc(C(N)=O)cc1/C=C/c1ccccc1Cl | 2.2 | 23 µM | 
14 µM | 8 µL/min/mg | COc1ccc(C(=O)NC(CO)CO)cc1/C=C/c1ccc(Cl)cc1 | 9.3 | 1.5 µM | solubility at 2 h, 10000 µM [4]: 251 µg/mL (≈ 694 µM)
39 µM |  | COc1ccc(C(C)=O)cc1COc1ccc(Cl)cc1 | 33 | 1.2 µM | 
> 50 µM | 83 µL/min/mg | CCCOc1ccc(C(N)=O)cc1/C=C/c1ccc(Cl)cc1 | 38 | 1.3 µM | solubility at 2 h, 10000 µM [4]: 4 µg/mL (≈ 12.7 µM)

Further lines, the compound ahead of its results:

Structure (SMILES) | IC50 [1] | microsomal CLint at 5 µM [5] | Ratio IC50 [2] | IC50 [3] | other results
COc1ccc(C(N)=O)cc1/C=C/c1ccccc1C | 11 µM |  | 4.8 | 2.3 µM | 
COC(=O)c1ccc(OC)c(COc2ccc(Cl)c(C)c2)c1 | 23 µM |  | 10 | 2.3 µM | 
COc1ccc(C(N)=O)cc1/C=C/c1ccccc1 | 36 µM |  | 15 | 2.4 µM | 
CCOc1ccc(C(N)=O)cc1/C=C/c1ccc(Cl)cc1 | 1.7 µM | 123 µL/min/mg | 8.9 | 0.19 µM | solubility at 2 h, 10000 µM [4]: 10 µg/mL (≈ 33.1 µM)
COc1ccc(C(N)=O)cc1/C=C/c1ccc(C#N)cc1 | 16 µM |  | 5.2 | 3.1 µM | 
COc1ccc(C(N)=O)cc1/C=C/c1ccc(Cl)cc1Cl | > 50 µM |  | >19 | 2.6 µM | 
COc1ccc(C(N)=O)cc1/C=C/c1ccc(C)cc1 | 48 µM |  | 30 | 1.6 µM | 
Cc1cc(OCc2cccc(C#N)c2)ccc1Cl | 45 µM |  | 4.1 | 11 µM | 
CCc1ccc(OC)c(COc2ccc(Cl)c(C)c2)c1 | 43 µM |  | 1.1 | 40 µM | 
COc1ccc(C(N)=O)cc1COc1ccc(Cl)cc1 | > 50 µM | 97 µL/min/mg | >75 | 0.66 µM | IC50 [6]: > 50 µM; inhibition in vivo at 600 mg/kg [7]: 62%; Activity [8, 13]: 27%
COc1ccc(C(N)=O)cc1/C=C/c1ccccc1OC(F)(F)F | 36 µM |  | 4 | 8.9 µM | 
COc1ccc(C(N)=O)cc1/C=C/c1ccc(Cl)cc1F | > 10 µM |  | >5.9 | 1.7 µM | 
COc1ccccc1/C=C/c1cc(C(N)=O)ccc1OC | > 50 µM |  | >8.8 | 5.7 µM | 
COc1ccc(C(N)=O)cc1/C=C/c1ccc(Cl)cc1 | 7.1 µM | 110 µL/min/mg | 82 | 0.087 µM | IC50 [6]: > 50 µM; solubility at 2 h, 10000 µM [4]: 16 µg/mL (≈ 55.6 µM); inhibition in vivo at 300 mg/kg [9]: 71%; logD [10]: 4; Activity ([8]; dose 300 mg/kg): 60%
COc1ccc(C(=O)NCC(O)CO)cc1/C=C/c1ccc(Cl)cc1 (stereo not given) | 12 µM | 10 µL/min/mg |  | 0.4 µM | solubility at 2 h, 10000 µM [4]: 317 µg/mL (≈ 876 µM)
COc1ccc(C(C)=O)cc1COc1ccc(Cl)c(C)c1 | 34 µM |  | 26 | 1.3 µM | IC50 [6]: > 50 µM; inhibition in vivo at 600 mg/kg [7]: 34%; Activity [8, 13]: 15%
COc1ccc(C(N)=O)cc1/C=C\c1ccc(Cl)cc1 | 29 µM | 544 µL/min/mg | 10 | 2.9 µM | solubility at 2 h, 10000 µM [4]: 137 µg/mL (≈ 476 µM)
CN(C)CCOc1ccc(C(N)=O)cc1/C=C/c1ccc(Cl)cc1 | 4.9 µM | 288 µL/min/mg | 0.6 | 8.4 µM | solubility at 2 h, 10000 µM [4]: 109 µg/mL (≈ 316 µM)
COc1ccc(C(N)=O)cc1/C=C/c1cccc(F)c1 | > 50 µM |  | >6 | 8.3 µM | 
COc1ccc(C(N)=O)cc1/C=C/c1ccc(C(C)(C)C)cc1 | 20 µM |  | 54 | 0.37 µM | 
COc1ccc(C(N)=O)cc1/C=C/c1cccc(C)c1 | 23 µM |  | 5.9 | 3.9 µM | 
COc1ccc(C(=O)O)cc1COc1ccc(Cl)c(C)c1 | > 50 µM |  |  | > 50 µM | 
CN1CCN(CCOc2ccc(C(N)=O)cc2/C=C/c2ccc(Cl)cc2)CC1 | 7.5 µM | 251 µL/min/mg | 0.8 | 9.5 µM | solubility at 2 h, 10000 µM [4]: 164 µg/mL (≈ 410 µM)
COc1ccc(C(N)=O)cc1/C=C/c1ccc(Br)cc1 | 22 µM |  | 39 | 0.56 µM | 
COc1ccc(C(N)=O)cc1/C=C/c1ccc(F)cc1 | 24 µM |  | 11 | 2.1 µM | 
COc1ccc(C(N)=O)cc1C(=O)Nc1ccc(Cl)cc1 | > 50 µM | 16 µL/min/mg | >9 | 5.5 µM | solubility at 2 h, 10000 µM [4]: 5 µg/mL (≈ 16.4 µM)
COc1ccc(C(N)=O)cc1/C=C/c1ccc([N+](=O)[O-])cc1 | 22 µM |  | 4.7 | 4.7 µM | 
CCN(CC)CCNC(=O)c1c(C)[nH]c(/C=C2\C(=O)Nc3ccc(F)cc32)c1C [SUNITINIB] |  |  |  |  | MTD at 264 h [11]: 80 mg/kg; TGI [12]: Active
